Screening results: PubChem, Johns Hopkins Ion Channel Center
MrgX1 antagonist – antagonists of human MrgX1 receptor; Q96LB2; actives 1.3% (n = 310,000); MRGX1-HEK293 calcium flux, Fluo-4, BAM8-22 antagonism; hits give low values; B-score at 10 µM;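 active = calcium-response B-score plate-corrected more than 3 library SD below zero, starting fluorescence within 5 deviations, no agonist response on first addition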;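 note: peak minus trough fluorescence over baseline after final BAM8-22 challenge near maximal dose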
Target sequence (Q96LB2 whole entry, looked up): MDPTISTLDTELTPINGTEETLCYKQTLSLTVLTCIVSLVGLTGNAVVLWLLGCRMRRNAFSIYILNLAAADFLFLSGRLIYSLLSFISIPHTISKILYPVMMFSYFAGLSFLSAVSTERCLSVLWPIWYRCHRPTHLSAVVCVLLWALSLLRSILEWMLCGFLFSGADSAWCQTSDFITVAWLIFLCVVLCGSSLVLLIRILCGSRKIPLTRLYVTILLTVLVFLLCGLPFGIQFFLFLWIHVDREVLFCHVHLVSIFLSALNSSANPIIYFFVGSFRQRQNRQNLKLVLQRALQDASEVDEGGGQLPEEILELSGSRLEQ
MrgX1 PAM – human MrgX1 positive allosteric modulation, primary screen | Q96LB2 | MrgX1-HEK293, Fluo-4 calcium flux, FDSS; hits give high values | B-score at 10 µM | actives 0.63% (n = 310,000);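 active = plate-corrected calcium response at least 3 library SD above typical, normal starting fluorescence, not activating the receptor alone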;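 note: compound read alongside a low EC10 to EC30 dose of BAM8-22 agonist; peak minus trough fluorescence over baseline measured at the second addition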
RGS4 inh – inhibitors of human RGS4 | HEK293 M3R/RGS4 inducible, Fluo-4 calcium flux; hits give high values; triggered by carbachol at its EC20 | B-score at 10 µM | actives 0.45% (n = 310,000) | AID 463165;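 active = B-score, a plate-corrected calcium signal, over three deviations above library mean, with baseline fluorescence within five deviations of library mean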;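 note: RGS4 expression induced by doxycycline in cells with stable M3 receptor; B-score is computed from the integrated fluorescence ratio over baseline after carbachol; higher B-score means a larger calcium signal and so more RGS4 inhibition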
Target sequence (P49798 whole entry, looked up): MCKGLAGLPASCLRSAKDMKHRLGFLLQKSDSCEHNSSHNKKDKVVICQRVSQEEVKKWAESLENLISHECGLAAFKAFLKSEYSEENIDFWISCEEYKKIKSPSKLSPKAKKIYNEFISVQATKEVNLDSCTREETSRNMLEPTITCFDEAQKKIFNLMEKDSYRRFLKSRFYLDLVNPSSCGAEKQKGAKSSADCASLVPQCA
RGS4 pot – RGS4 potentiation or activation; HEK293 M3R/inducible RGS4, carbachol calcium flux Fluo4; hits give low values; B-score at 10 µM; actives 0.92% (n = 310,000);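 active = B-score of the integrated calcium signal more than 4 SD below the library mean, with starting fluorescence not abnormally high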;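 note: negative B-score means reduced calcium response which marks RGS4 activation or potentiation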
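Detection: kinetic calcium fluorescence imaging with Fluo4-AM dye, 2 µM / Material: HEK293 cells with stable M3R and inducible RGS4 / Schedule: recording 10 s baseline at 1 Hz, 100 s post-agonist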
MrgX1 agonist – activates human MrgX1 receptor signaling | actives 0.44% (n = 310,000) | B-score at 10 µM | MrgX1-HEK293 cells, Fluo-4 calcium fluorescence, agonist mode; hits give high values | Q96LB2;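 active = calcium response B-score plate-corrected fluorescence ratio at least 3 library SD, with starting fluorescence B-score inside 5 SD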
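Assay system: MrgX1-expressing HEK293 cells / Amount: fifteen thousand cells per well / Doses: test compound in the initial addition of three / Timing: cells plated overnight, dye loaded 0.5 h 37 °C, 0.5 h room temperature / Technique: kinetic calcium dye fluorescence, Fluo-4 NW / Control set: positive and negative controls per plate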
* marks the source's active call; other numbers are inactive results; i = inactive; . = no result given. A selection: hits, their analogues and other compounds. The true share with any hit is near 3.5%.

SMILES | MrgX1 antagonist | MrgX1 PAM | RGS4 inh | RGS4 pot | MrgX1 agonist
CSc1nnc(NC(=O)c2cc(=O)c3cc(C)cc(C)c3o2)s1 | i | 10* | i | i | i
C=CCN=c1scc(-c2ccccc2)n1/N=C/c1ccccn1 | i | 14* | i | i | i
CCc1ccc(N=C2NC(=O)/C(=C/c3cc(OC)c(O)c(OC)c3)S2)cc1 | -7.6* | i | i | i | i
COc1ccc(S(=O)(=O)N2CCC3(CC2)OCCN3S(=O)(=O)c2ccccc2)cc1OC | i | i | i | i | i
CCc1cccc(NS(=O)(=O)c2ccc3c(c2)N(C)CCO3)c1 | i | i | i | i | i
Cc1cc([N+](=O)[O-])nn1CC(=O)NCCc1c[nH]c2ccccc12 | i | i | i | i | i
CN(C)CCCN1C(=O)c2cccc3c([N+](=O)[O-])ccc(c23)C1=O | -9.4* | i | . | . | i
CCn1c(=O)c(C(=O)NNC(=O)c2ccccc2F)c(O)c2ccccc21 | i | i | i | -8.7* | 114*
Cc1ccc(C(C)C)cc1OCC(=O)Nc1ccc(N2CCCCC2)cc1 | i | i | i | i | i
Cc1ccc(C)c(N2C(=N)S/C(=C\c3ccc(-c4ccccc4C(=O)O)o3)C2=O)c1 | i | 12* | i | i | i
Cc1nn(-c2cc(C(F)(F)F)ccc2Cl)c2nc(C(Cl)(Cl)Cl)[nH]c(=O)c12 | i | i | i | i | 43*
Cc1ccc(-n2nc(C)c3onc(C)c3c2=O)cc1 | i | i | i | i | i
COc1ccc(N2CCN(C(=O)CCC(=O)N3CC(C)Oc4ccc(C)cc43)CC2)cc1 (stereo unspecified) | i | i | i | i | i
Cc1ncc(C[n+]2csc(CCOC(=O)C34CC5CC(CC(C5)C3)C4)c2C)c(N)n1 | i | i | i | i | i
COc1cnn(-c2ccc(C)cc2)c(=O)c1SCc1ccccc1 | i | i | i | i | 30*
O=C(CN1CCC(n2cnc3cc(F)ccc32)CC1)Nc1ccccc1Br | i | i | i | i | i
COc1ccc(C(O)(CCc2ccccc2)CCN2CCCCC2)cc1 (stereo unspecified) | i | i | i | -8.9* | i
O=c1[nH]c(-c2ccccc2)nnc1-c1ccccc1 | i | i | i | i | i
CCOC(=O)c1cc(N)cc([N+](=O)[O-])c1 | i | i | i | i | i
CC(=O)c1sc(NC(=O)Cc2c(F)cccc2Cl)nc1C | i | i | i | i | i
COc1ccc(-c2cc(-c3ccccc3)nc(Cl)n2)cc1OC | i | i | i | -7* | i
c1ccc2c(c1)[nH]c1c(N3CCC4(CC3)OCCO4)ncnc12 | i | i | i | i | i
CC1=CC(C)(C)N2C(=O)C3(C(C#N)=C(N)OC4=C3C(=O)CC(C)(C)C4)c3cccc1c32 (stereo unspecified) | . | . | i | i | .
COc1ccc(-c2csc(N(Cc3ccco3)C(=O)c3cccs3)n2)cc1 | -4.8* | i | i | i | i
COc1cccc(C(=O)Nc2ccc(C(=O)c3ccncc3)cc2)c1 | i | 7.1* | i | i | i
SMILES | MrgX1 antagonist | MrgX1 PAM | RGS4 inh | RGS4 pot | MrgX1 agonist
COc1ccc(OC)c(/C=C2\N=C(c3ccccc3)OC2=O)c1 | i | i | i | -7.4* | i
O=[N+]([O-])c1ccc(N/N=C/c2ccc(OCc3cccc4ccccc34)cc2)nc1 | i | i | i | i | i
Cn1c(N)c(C(=O)CSc2nc(N)cc(N)n2)c(=O)n(C)c1=O | i | i | i | i | i
CCOc1cc(C(=S)N2CCN(C)CC2)ccc1OCC(=O)N1CCCC1 | i | i | i | i | i
Cn1c(C(=O)N(Cc2ccccc2)Cc2cccs2)cc2sccc21 | i | i | i | -7.8* | i
COc1cccc2cc(-c3cn4cccc(C)c4n3)c(=O)oc12 | i | i | i | i | 38*
CCOc1ccc(S(=O)(=O)Nc2ccc(C(=O)NCC(c3ccco3)N3CCCCC3)cc2)cc1 (stereo unspecified) | i | i | i | i | i
CNC[C@H](O)c1cccc(O)c1 | i | i | i | i | i
COc1ccc(/C(C)=N/NC(=O)CNC(=O)c2ccco2)c(OC)c1 | i | i | i | i | i
O=C(N/N=C/c1cccc2nccnc12)c1ccncc1 | i | i | i | -8.3* | i
COc1ccc(N(C(=O)c2snc(C(N)=O)c2N)C(C(=O)NC2CCCCC2)c2ccc(C)o2)cc1 (stereo unspecified) | i | i | i | i | i
COc1ccc(CNC(=O)COc2ccc(S(=O)(=O)N3CCCCC3)cc2Cl)cc1 | i | i | i | -7.1* | i
COc1cc(/C=C2/C(=N)N3C(=NC2=O)SN=C3S(C)(=O)=O)ccc1OS(=O)(=O)c1ccccc1 | i | 28* | i | i | i
CCCCCCCCCCCCCCCC[N+](C)(C)CC | -5.3* | i | i | i | i
COc1cc(/C=C2\SC(=S)N(C(Cc3ccccc3)C(=O)O)C2=O)ccc1O (stereo unspecified) | i | i | i | i | 56*
CCc1nnc(NC(=O)c2cc(-c3ccccn3)nc3ccc(Br)cc23)s1 | i | i | i | i | i
O=C(CN1CCCCC1)Nc1ccccc1-c1ccccc1 | i | i | i | -10* | i
COc1cc2c(cc1OC)C(c1ccccc1[N+](=O)[O-])N(C(C)=O)CC2 (stereo unspecified) | i | i | i | i | i
O=S(=O)(Nc1c(S(=O)(=O)c2ccccc2)c2nc3ccccc3nc2n1C1CCCCC1)c1ccccc1 | i | i | i | -10* | i
O=C1/C(=C/c2cccc([N+](=O)[O-])c2)CCc2ccccc21 | -5.8* | i | i | i | i
COc1ccc2oc(C(=O)OCC(=O)N(C)c3c(N)n(Cc4ccccc4)c(=O)[nH]c3=O)c(C)c2c1 | i | i | i | i | i
COc1ccc(Cl)cc1NC(=O)CSc1nnc(C2CC2)n1C | i | i | i | i | i
O=C(CN1C(=O)NC2(CCCC2)C1=O)NCCC1=CCCCC1 | i | i | i | -7.3* | i
COc1cccc(/C=N/Nc2nc3ccccc3n3cnnc23)c1 | i | i | i | i | i
Cc1cccc(NC2=C(NC(=O)c3ccccc3)C(=O)c3ccccc3C2=O)c1 | i | 10* | i | i | i
O=C(NCC1CCCN1S(=O)(=O)c1cccs1)C(=O)Nc1ccccc1 (stereo unspecified) | i | i | i | i | i
